According to ChEMBL document CHEMBL5724801, “EUbOPEN Chemogenomics Library - Multiplex” (2024):
Several values for one entry are separate records, joined by “and”; a condition that tells them apart may be missing. Equal entries are not always repeated.

Key:
U2OS = test: Multiplex assay against U2OS; format: toxicity, cell-based; settings: human
Method in brief: (§1)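 Hoechst33342, BioTracker Green Microtubule Cytoskeleton Dye, MitoTracker Red and Annexin V Alexa Fluor 680 were added to live cells at seeding, and imaging on a CQ1 microscope at 37°C and 5% CO2 followed compound addition. Gating by CellPathfinder machine learning separated cells into Hoechst high-intensity objects or normal cells, then normal cells into healthy, pyknosed or fragmented nuclei, then pyknosed cells into mitotic or apoptotic. Per cents of healthy-nucleus cells are reported for the tubulin, mitochondrial-mass and membrane-permeability phenotypes.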

HEK-293T = test: Multiplex assay against HEK293T; format: toxicity, cell-based; settings: human; method in brief: as §1
[1] = 12 h, 1 µM, compound concentration 1 uM
[2] = 12 h, 10 µM, compound concentration 10 uM
[3] = 24 h, 1 µM, compound concentration 1 uM
[4] = 24 h, 10 µM, compound concentration 10 uM
[5] = 48 h, 1 µM, compound concentration 1 uM
[6] = 48 h, 10 µM, compound concentration 10 uM

**Q.** Which results are given for `Cl.c1ccc2c(c1)CCC[C@H]2Nc1nc2ccccc2[nH]1`?
**A.** Population Apoptotic (%) (U2OS; [1]): 51.52% and 50%; Population Fragmented Nuclei (%) (U2OS; [1]): 1.35% and 1.11%; Population Healthy Nuclei (%) (U2OS; [1]): 89.73% and 86.67%; Population Hoechst High Intensity Objects (%) (U2OS; [1]): 0%; Population Membrane Permeable-Phenotype (%) (U2OS; [1]): 0.9% and 4.49%; Population Mitochondria Different-Phenotype (%) (U2OS; [1]): 0% and 8.33%; Population Mitotic Cells (%) (U2OS; [1]): 48.48% and 50%; Population Normal (%) (U2OS; [1]): 100%; Population Pyknosed Nuclei (%) (U2OS; [1]): 8.92% and 12.22%; Population Tubulin-Different-Phenotype (%) (U2OS; [1]): 0.9% and 0.64%; Total Cell Count (U2OS; [1]): 370 and 180; Population Apoptotic (%) (U2OS; [2]): 34.15% and 18.18%; Population Fragmented Nuclei (%) (U2OS; [2]): 1.73% and 1.16%; Population Healthy Nuclei (%) (U2OS; [2]): 88.15% and 86.13%; Population Hoechst High Intensity Objects (%) (U2OS; [2]): 0%; Population Membrane Permeable-Phenotype (%) (U2OS; [2]): 1.96% and 2.01%; Population Mitotic Cells (%) (U2OS; [2]): 65.85% and 81.82%; Population Normal (%) (U2OS; [2]): 100%; Population Pyknosed Nuclei (%) (U2OS; [2]): 10.12% and 12.72%; Population Tubulin-Different-Phenotype (%) (U2OS; [2]): 1.96% and 2.01%; Total Cell Count (U2OS; [2]): 405 and 173; Population Apoptotic (%) (U2OS; [3]): 36.36% and 51.52%; Population Fragmented Nuclei (%) (U2OS; [3]): 1.17% and 2.47%; Population Healthy Nuclei (%) (U2OS; [3]): 92.41% and 83.95%; Population Hoechst High Intensity Objects (%) (U2OS; [3]): 0.19% and 0%; Population Membrane Permeable-Phenotype (%) (U2OS; [3]): 0.42% and 2.94%; Population Mitochondria Different-Phenotype (%) (U2OS; [3]): 0.21% and 7.35%; Population Mitotic Cells (%) (U2OS; [3]): 63.64% and 48.48%; Population Normal (%) (U2OS; [3]): 99.81% and 100%; Population Pyknosed Nuclei (%) (U2OS; [3]): 6.42% and 13.58%; Population Tubulin-Different-Phenotype (%) (U2OS; [3]): 0.21% and 1.47%; Total Cell Count (U2OS; [3]): 515 and 243; Population Apoptotic (%) (U2OS; [4]): 40% and 51.85%; Population Fragmented Nuclei (%) (U2OS; [4]): 2.23% and 2.74%; Population Healthy Nuclei (%) (U2OS; [4]): 89.41% and 84.93%; Population Hoechst High Intensity Objects (%) (U2OS; [4]): 0%; Population Membrane Permeable-Phenotype (%) (U2OS; [4]): 1.87% and 2.69%; Population Mitochondria Different-Phenotype (%) (U2OS; [4]): 0.42% and 8.06%; Population Mitotic Cells (%) (U2OS; [4]): 60% and 48.15%; Population Normal (%) (U2OS; [4]): 100%; Population Pyknosed Nuclei (%) (U2OS; [4]): 8.36% and 12.33%; Population Tubulin-Different-Phenotype (%) (U2OS; [4]): 1.87% and 1.08%; Total Cell Count (U2OS; [4]): 538 and 219; Population Apoptotic (%) (U2OS; [5]): 36.59% and 47.06%; Population Fragmented Nuclei (%) (U2OS; [5]): 3.12% and 2.18%; Population Healthy Nuclei (%) (U2OS; [5]): 88.61% and 85.44%; Population Hoechst High Intensity Objects (%) (U2OS; [5]): 0%; Population Membrane Permeable-Phenotype (%) (U2OS; [5]): 0.46% and 2.27%; Population Mitochondria Different-Phenotype (%) (U2OS; [5]): 0.11% and 6.25%; Population Mitotic Cells (%) (U2OS; [5]): 63.41% and 52.94%; Population Normal (%) (U2OS; [5]): 100%; Population Pyknosed Nuclei (%) (U2OS; [5]): 8.27% and 12.38%; Population Tubulin-Different-Phenotype (%) (U2OS; [5]): 0.57% and 0.85%; Total Cell Count (U2OS; [5]): 992 and 412; Population Apoptotic (%) (U2OS; [6]): 41.57% and 48.08%; Population Fragmented Nuclei (%) (U2OS; [6]): 2.25% and 2.98%; Population Healthy Nuclei (%) (U2OS; [6]): 88.65% and 82.93%; Population Hoechst High Intensity Objects (%) (U2OS; [6]): 0% and 0.27%; Population Membrane Permeable-Phenotype (%) (U2OS; [6]): 1.5% and 3.92%; Population Mitochondria Different-Phenotype (%) (U2OS; [6]): 0% and 3.92%; Population Mitotic Cells (%) (U2OS; [6]): 58.43% and 51.92%; Population Normal (%) (U2OS; [6]): 100% and 99.73%; Population Pyknosed Nuclei (%) (U2OS; [6]): 9.1% and 14.09%; Population Tubulin-Different-Phenotype (%) (U2OS; [6]): 1.5% and 2.61%; Total Cell Count (U2OS; [6]): 978 and 370; Population Apoptotic (%) (HEK-293T; [1]): 12.41% and 9.85%; Population Fragmented Nuclei (%) (HEK-293T; [1]): 1.91% and 2.52%; Population Hoechst High Intensity Objects (%) (HEK-293T; [1]): 0.95% and 0.62%; Population Membrane Permeable-Phenotype (%) (HEK-293T; [1]): 0.58% and 0%; Population Mitotic Cells (%) (HEK-293T; [1]): 87.59% and 90.15%; Population Normal (%) (HEK-293T; [1]): 99.05% and 99.38%; Population Pyknosed Nuclei (%) (HEK-293T; [1]): 43.63% and 83.02%; Total Cell Count (HEK-293T; [1]): 317 and 160; Population Apoptotic (%) (HEK-293T; [2]): 7.19% and 13.79%; Population Fragmented Nuclei (%) (HEK-293T; [2]): 2.56% and 5.8%; Population Hoechst High Intensity Objects (%) (HEK-293T; [2]): 0.57% and 0%; Population Membrane Permeable-Phenotype (%) (HEK-293T; [2]): 0%; Population Mitotic Cells (%) (HEK-293T; [2]): 92.81% and 86.21%; Population Normal (%) (HEK-293T; [2]): 99.43% and 100%; Population Pyknosed Nuclei (%) (HEK-293T; [2]): 47.58% and 84.06%; Total Cell Count (HEK-293T; [2]): 353 and 138; Population Apoptotic (%) (HEK-293T; [3]): 15.19% and 12.5%; Population Fragmented Nuclei (%) (HEK-293T; [3]): 2.28% and 0.59%; Population Healthy Nuclei (%) (HEK-293T; [3]): 64.94% and 28.82%; Population Hoechst High Intensity Objects (%) (HEK-293T; [3]): 0%; Population Membrane Permeable-Phenotype (%) (HEK-293T; [3]): 1.6% and 2.04%; Population Mitotic Cells (%) (HEK-293T; [3]): 84.81% and 87.5%; Population Normal (%) (HEK-293T; [3]): 100%; Population Pyknosed Nuclei (%) (HEK-293T; [3]): 32.78% and 70.59%; Population Tubulin-Different-Phenotype (%) (HEK-293T; [3]): 15.97% and 10.2%; Total Cell Count (HEK-293T; [3]): 482 and 170
